# Measurements published in ChEMBL document CHEMBL4725282, “Discovery of a Conformationally Constrained Oxazolidinone with Improved Safety and Efficacy Profiles for the Treatment of Multidrug-Resistant Tuberculosis” (J Med Chem, 2020).
# Columns and labels:
# [1] = Toxicity in male Sprague-Dawley rat assessed as ophthalmic changes at 50 to 450 mg/kg/day, po administered for 4 weeks followed by 2 week recovery period measured within 7 days of post recover period; assay type: organism-based; conditions: in vivo, 672 h, dose 50-450 mg/kg/day
# [2] = Half life in cynomolgus monkey hepatocytes at 2 uM by LC-MS/MS analysis; assay type: ADME, cell-based, Macaca fascicularis, Hepatocyte
# Summary of the method: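 Hepatocytes (male CD-1 mouse, male SD rat, male beagle dog, male cynomolgus monkey, pooled human), final 1 μM compound and 1 million cells/mL, made by mixing 2 μM compound with 2 million cells/mL. Incubated at 37 °C in a CO2 incubator; sampled at 0, 15, 30, 60, 90 and 120 min. Quenched with methanol/ACN containing 0.1% formic acid. Parent remaining measured by LC-MS/MS.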
# [3] = Apparent permeability in human Caco-2 cells at 50 uM after 1 hr by UPLC analysis; assay type: ADME, cell-based
# Summary of the method: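 Caco-2 monolayers on Transwells, cultured 21 days, TEER required >500 Ω×cm². Compound at 50 μM added apically, 1 h at 37 °C. Transported compound quantified by UPLC. Papp = (dQ/dt)/(C0×A).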
# [4] = Toxicity in female Sprague-Dawley rat assessed as change in reticulocyte level at 450 mg/kg/day, po administered for 4 weeks followed by 2 week recovery period (Rvb =2.85 +/- 0.53 %); assay type: organism-based; conditions: in vivo, 672 h
# Cytochrome P450 2C9 = Cytochrome P450 2C9 (Homo sapiens, UniProt P11712); test: Inhibition of CYP2C9 in human liver microsomes after 20 mins by LC-MS/MS analysis; assay type: ADME
# Sequence of Cytochrome P450 2C9 (P11712 whole entry): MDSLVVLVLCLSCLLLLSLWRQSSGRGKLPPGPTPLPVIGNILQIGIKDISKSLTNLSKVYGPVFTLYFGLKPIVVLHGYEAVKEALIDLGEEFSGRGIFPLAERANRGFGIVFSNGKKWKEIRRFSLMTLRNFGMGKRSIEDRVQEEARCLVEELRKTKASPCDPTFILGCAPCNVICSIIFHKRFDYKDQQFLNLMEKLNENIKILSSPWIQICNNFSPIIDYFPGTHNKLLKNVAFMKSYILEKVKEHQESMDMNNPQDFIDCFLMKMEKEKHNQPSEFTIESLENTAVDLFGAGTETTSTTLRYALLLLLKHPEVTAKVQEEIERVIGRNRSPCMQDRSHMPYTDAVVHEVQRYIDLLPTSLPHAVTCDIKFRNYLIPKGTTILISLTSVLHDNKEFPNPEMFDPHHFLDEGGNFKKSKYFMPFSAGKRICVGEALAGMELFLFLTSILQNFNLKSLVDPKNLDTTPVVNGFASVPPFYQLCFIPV
smiles,measurement,setting,value
CC(=O)NC[C@@H]1OC(=O)N2c3cc(F)c(N4CCSCC4)cc3OC[C@@H]12,Activity,[1],Non-Toxic
same,half-life at 2 µM,[2],5.25 h
same,"Papp at 1 h, 50 µM",[3],67.6 ×10⁻⁶ cm/s
same,Activity,[4],2.93%
same,IC50,Cytochrome P450 2C9,> 50 µM
